From ChEMBL document CHEMBL4513216, “Probing the Open Global Health Chemical Diversity Library for Multistage-Active Starting Points for Next-Generation Antimalarials” (ACS Infect Dis, 2020)

Assay: Toxicity liver stage against HepG2, at 10uM
Assay type: cell-based
Design: test concentration 10 uM, cell line HepG2-A16-CD81EGFP
Settings: human, HepG2-A16-CD81EGFP cells; read-out: INHIBITION
Summary of the method: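 Uninfected HepG2-A16-CD81EGFP cells, 3 × 10^3 per well, 1536-well, plated on prespotted compound at 10 μM final, parasite-free screening media added to match infected plates; puromycin 10 μM positive, DMSO 0.5% negative; run in parallel with 48 h PbLuc assay at 37 °C, 5% CO2; viability by CellTiter-Glo luminescence, normalized to controls.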

| SMILES | cytotoxicity at 10 µM [%] |
| --- | --- |
| COCCN1CCN(C(=O)C[C@@H]2C[C@@H](C(C)C)[C@H](CO)C=C2C)CC1 | 4.82 |
| COCC(=O)NC[C@H]1C[C@@H]2CCN1C[C@@H]2CN(C)c1ccccc1 | -2.17 |
| COc1ccccc1NC(=O)N1CCCC1c1ccco1 (stereo not drawn) | -4.78 |
| Cn1ccc2c(C(=O)N3CC[C@@]4(O)CCCC[C@H]4C3)cccc21 | -42.9 |
| Cc1cc2c(N)nc(=O)n(CC(=O)Nc3ccccc3)c2s1 | 1.54 |
| Cc1ccc(S(=O)(=O)Nc2c(C)nc(N3CCCC3)nc2C)cc1 | -0.243 |
| CN1[C@@H](C(=O)NCC2CC2)C[C@@H]2CN(Cc3ccoc3)C[C@@H]21 | 3.88 |
| O=C(CCc1nc2cccnc2[nH]1)Nc1cccnc1 | 2.92 |
| Cc1cc(C(=O)N2C[C@@H]3COC[C@]3(COCc3cccnc3)C2)no1 | -16.1 |
| OC(CN1CCOCC1)c1ccc(Br)cc1 (stereo not drawn) | -6.58 |
| CCS(=O)(=O)Nc1cnn(Cc2cccc(Cl)c2)c1 | -11.5 |
| CCCN1CCC(NC(=O)c2csc(C)c2-c2ccc(C)cc2)CC1 | -4.14 |
| CCCc1noc(C2CCCCN2C(=O)CCc2cnn(C)c2)n1 (stereo not drawn) | -1.89 |
| CCn1ncc(Cl)c1CN(C)C(=O)CCn1ncc(Br)c1C | 2.93 |
| CCOCc1cccc(S(=O)(=O)N2CCSCC2)c1 | 1.26 |
| COc1ccc(CC(=O)N2CCN(Cc3ccco3)C[C@@H]2C)cc1 | 1.42 |
| CC(C)N1CCN(C)CC(Cc2cc(N(C)C)ncn2)C1 (stereo not drawn) | 9.25 |
| CC[C@H](Cn1ncc2ccccc2c1=O)NC(=O)c1cnc(C)cn1 | 5.98 |
| CC(=O)N1CCCC1c1nc(N(C)C)ncc1-c1ccccc1 (stereo not drawn) | 6.12 |
| CCn1ccc2ccnc(CC3CN(C(=O)c4cnco4)C3)c21 | -6.61 |
| CN(C)c1nccc(C2CN(C(=O)CO)C2)n1 | -10.6 |
| CC(=O)N1CCC(Cc2cnc(-c3c(C)n[nH]c3C)cn2)CC1 | -21.7 |
| Cc1noc(C)c1-c1cncc(C2CCCN2Cc2ncccc2F)n1 (stereo not drawn) | 7.84 |

| SMILES | cytotoxicity at 10 µM [%] |
| --- | --- |
| O=C(COc1cccc(F)c1)N1CCCCC1c1ccn2ccnc2n1 (stereo not drawn) | -6.11 |
| CNC(=O)C1(c2cnccn2)CCCN1C(=O)c1cccc(F)c1 (stereo not drawn) | -29.6 |
| O=c1[nH]c2ncccc2n1C1CCCCC1 | 3.16 |
| O=C(CCNc1ccc(Cl)cn1)NCc1ccncc1 | -2.31 |
| CCn1c(C)cc(C(=O)Nc2ccccc2CN(C)C(C)=O)c1C | -1.03 |
| CN(C)CCOc1ccccc1N1CCN(C(=O)c2ccoc2)CC1 | 24.8 |
| CCNC(=O)Nc1cccc(F)c1C(=O)NC1CCCC1 | 5.69 |
| O=C(Cc1ccc(F)cc1)NCc1ccc(C(=O)O)o1 | -8.06 |
| COCCN1CC(C(=O)N(C)Cc2ccc(Cl)s2)CC1=O (stereo not drawn) | 8.69 |
| COC(=O)C(NC(=O)c1ccc(NC2CC2)nc1)c1ccccc1 (stereo not drawn) | -9.88 |
| COC1CCN(C(=O)c2ccc3ncsc3c2)CC1 | -10.3 |
| COc1ccc(CN(C(=O)C2CCOCC2)c2ccncc2)cc1 | 8.5 |
| Cn1cnnc1CNC(=O)CCCOc1ccccc1Cl | 3.28 |
| COc1ccc(OC)c(CN2CCN(Cc3cscn3)CC2)c1 | -7.15 |
| CNC(=O)c1cc(NC(=O)Nc2cnn(CC(C)C)c2)ccc1F | -3.79 |
| NC(=O)NC1CCN(Cc2ccc(Br)c(F)c2)CC1 | -1.57 |
| Cc1cc(C(=O)Nc2cc(C3CC3)n[nH]2)c2c(C)nn(C)c2n1 | -2.14 |
| CC(C)C(NC(=O)Cc1ccccc1)C(=O)NCc1ccc(O)nc1 (stereo not drawn) | 0.833 |
| CC(C)C(C)N(C(=O)Cn1nc2n(c1=O)CCCCC2)C1CC1 (stereo not drawn) | -5.77 |
| c1ccc2nc(N3CCCCC3)c(NCc3nnc4n3CCC4)nc2c1 | 2.48 |
| CN(C)c1cc2c(nn1)CCN(C(=O)c1cc3c(s1)CCC3)C2 | -6.97 |
| CCS(=O)(=O)CC(=O)N1CCCC(c2noc(C(C)C)n2)C1 (stereo not drawn) | -4.78 |
| CCOc1ccc(Cl)cc1CCNC(=O)N1CCCC(CO)C1 (stereo not drawn) | 5.46 |

| SMILES | cytotoxicity at 10 µM [%] |
| --- | --- |
| CC(CC(=O)N1CCC(c2nnc3n2CCC3)CC1)n1cccc1 (stereo not drawn) | 8.11 |
| Cc1cc(C(=O)NCC(c2ccccc2Cl)N2CCOCC2)on1 (stereo not drawn) | 2.62 |
| Cc1nn(C)c(C)c1CC(=O)NCc1cccnc1N1CCOCC1 | -139 |
| CCOc1ccc(NC(C)C(=O)NCCc2cccs2)cc1CO (stereo not drawn) | -6.79 |
| N#Cc1cccc(OCCCN2CCN(C(=O)c3ccoc3)CC2)c1 | 3.57 |
| CN(CC1CC1)C(=O)CN1CCCC1c1cnn(C)c1 (stereo not drawn) | 2.01 |
| Cc1noc(CCNS(=O)(=O)N2CCCC2c2ccc(C)o2)n1 (stereo not drawn) | -10 |
| O=C(CN1CCc2[nH]c3ccccc3c2C1)NCc1ccco1 | -3.04 |
| COc1ccc(CNCCc2ccn(-c3ccccc3)n2)cc1O | -0.13 |
| CNC(=O)CCc1cccc(OC2CCCC2)c1 | -0.408 |
| Cn1ncnc1CNc1ccccc1C(=O)NC(C)(C)C | 3.9 |
| Cc1cc(C2CCCN(CCC(=O)N3CCc4ccccc43)C2)n[nH]1 (stereo not drawn) | -7.9 |
| CC(=O)c1ccc(Cl)c(Cl)c1OCC(=O)NC(N)=O | 7.49 |
| CC(Nc1cccc(Oc2ccc(C#N)cn2)c1)C(=O)NC1CC1 (stereo not drawn) | 12.8 |
| Cc1cc(CNC(=O)c2ccc(F)c(COCC3CC3)c2)no1 | -0.429 |
| CNC(=O)CN1CCC(NC(=O)Cc2ccccc2OC(C)C)CC1 | -2.14 |
| O=C(NCCc1csc(N2CCCC2)n1)N(C1CCCC1)C1CC1 | 10.8 |
| O=C(COc1cccc2c1CCC2=O)NCc1ccccc1F | -5.33 |
| COCC(=O)NCC[C@H]1CC(C)(C)Oc2ccc(OC)cc21 | -5.36 |
| O=C(CSCC1CC1)N1CCC2(CCCN(C3CCOCC3)C2=O)C1 (stereo not drawn) | -127 |
| CCSc1ncc(CN(Cc2cnn(C)c2)CC(C)C)cn1 | -7.53 |
| CS(=O)(=O)NCc1cc2n(n1)CCCN(Cc1ccc(Cl)s1)C2 | 2.81 |
| COCCn1c(CN2CCCO2)cnc1S(=O)(=O)CC1CCCCC1 | -8.62 |

| SMILES | cytotoxicity at 10 µM [%] |
| --- | --- |
| CCc1csc(CCNC(=O)CC2CCN(C(C)C)CC2)n1 | 6.62 |
| Cc1ncsc1CCN(C)Cc1cc2n(n1)CCN(Cc1ccco1)C2 | -4.93 |
| CN1CCC(C)(CN(C)C(=O)c2ccc(CCC(C)(C)O)cc2)C1 (stereo not drawn) | -11.2 |
| CN1CCC2(CC1)CCN(C(=O)c1onc3ccccc13)C2 | -9.14 |
| COc1ccc(-c2ccc(C(=O)N3CCOCC3CC(=O)O)o2)cc1 (stereo not drawn) | 1.79 |
| CCc1cc(C(=O)N2CC[C@@H](c3ccc4ccccc4c3)[C@H](O)C2)[nH]n1 | 3.46 |
| CC(C)SCCNC(=O)c1cccc2ccnn12 | -51.6 |
| CN1CC2(CCCN(Cc3ccccc3OCC(=O)O)C2)OC1=O (stereo not drawn) | -6.64 |
| Cc1nnc(CCNC(=O)c2coc(CN3CCOCC3)c2)s1 | -9.21 |
| COc1cccc(C(=O)N2CCC3(CCC(=O)N(C(C)C)C3)CC2)c1C | -3.21 |
| CSCCCN1CCN(c2ccc(Cl)cn2)CC1 | -5.52 |
| CC[C@H](C)[C@@H](CO)NC(C)Cc1ccccc1F (stereo partly drawn) | -7.36 |
| CCCc1nnc(N2CCN(c3ccccc3OCC)CC2)o1 | 3.88 |
| Cc1cccc(CN2CCc3c(nc(N4CCC(C)CC4)[nH]c3=O)C2)n1 | -1.75 |
| Cc1nnc(NCc2ccccc2F)c(C#N)c1C | -9.71 |
| CC(NC(=O)NCCCN1CCCC1)c1nncn1C (stereo not drawn) | -0.373 |
| COc1cc(CNCC(O)c2ccc(F)cc2F)cc2c1OCO2 (stereo not drawn) | -1.37 |
| CCS(=O)(=O)c1ccccc1N1CCC(NC2CCCC2)CC1 | -2.63 |
| CCc1nc(CNCCn2cc(C)cn2)no1 | -4.32 |
| Cn1cc(C2CCCN2C(=O)CCCOc2ccccc2F)cn1 (stereo not drawn) | 0.2 |
| Cc1noc(CCCC(=O)N2CCCC2c2ccsc2)n1 (stereo not drawn) | -3.02 |
| CS(=O)(=O)NCCN1CCCC1c1noc(C2CC2)n1 (stereo not drawn) | -23.7 |
| Cc1n[nH]c(C2CN(Cc3nnc(C4CCC4)o3)CCO2)n1 (stereo not drawn) | -3.72 |

| SMILES | cytotoxicity at 10 µM [%] |
| --- | --- |
| c1ccc(-c2nnc(CN3CCOC(Cn4cccn4)C3)o2)cc1 (stereo not drawn) | -2.48 |
| Cc1n[nH]c(C2CN(C(=O)c3cc4c(s3)CCC4)CCO2)n1 (stereo not drawn) | -5.65 |
| Cc1nc(C(=O)N2CCCC2c2noc(C)n2)c[nH]1 (stereo not drawn) | -4.95 |
| CC(C)c1ccc(S(=O)(=O)N2CSCC2C(=O)NCC(F)(F)F)cc1 (stereo not drawn) | -13.3 |
| Fc1ccc(OCCNCCn2cccn2)cc1 | -4.17 |
| CC(C)c1nc(C2CCCN2C(=O)c2ccc(N(C)C)nn2)no1 (stereo not drawn) | -8.11 |
| Cc1nc(CN(C)C2CCN(CC(=O)NC3CCOCC3)C2)no1 (stereo not drawn) | -7.15 |
| CC(C(=O)NCc1ccnc(N2CCCC2)c1)n1cncn1 (stereo not drawn) | -3.43 |
| O=C(c1cccc2[nH]ncc12)N1CCCC1c1noc(C2CC2)n1 (stereo not drawn) | -2.91 |
| CCn1cc(NC(=O)C2CCN(Cc3noc(C(C)C)n3)CC2)cn1 | 0.89 |
| COc1ccnc(N2CCN(C(=O)NCc3ccc(C)s3)CC2)n1 | -2.45 |
| COCCOc1ccc(NC(=O)N2CCCC2c2cc(C)no2)cn1 (stereo not drawn) | 5.32 |
| CCCc1ccc(OCCNCc2ccco2)c(OC)c1 | -2.04 |
| CN1CCN(Cc2ccncc2)C(=O)C12CCN(Cc1ccsc1)CC2 | 3.03 |
| CCOCC1CN(C(=O)c2ccncn2)Cc2cnn(C)c21 (stereo not drawn) | -143 |
| CC(C)CN1CC[C@@H]2[C@@H]1CCN2S(=O)(=O)c1cccs1 | 2.61 |
| CC(C)c1nn(C)c(Cl)c1CNCc1ccc2c(c1)OCCO2 | -1.64 |
| O=C(CC1CC1)NC[C@]12COC[C@H]1CN(c1ncc(F)cn1)C2 | -141 |
| Fc1cnc(N2CCCC3(CN(Cc4ccncc4)CCO3)C2)nc1 (stereo not drawn) | 3.34 |
| Cc1n[nH]cc1CNCC(O)c1ccc(F)c(F)c1 (stereo not drawn) | 6.8 |
| O=C(NCCc1ccccc1)C1CCC(Cn2cnnn2)CC1 (stereo not drawn) | 2.01 |
